One assay deals with Vasopressin V2 receptor (Homo sapiens, UniProt P30518). The experiment in a line: Binding affinity against human vasopressin V2 receptor was determined by using plasma membranes from CHO cells stably transfected with VP/OT receptors. It is filed as cell membranes. In short, it runs like this:
(§1)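 Competition binding on plasma membranes from stably transfected CHO cells (human receptors). Membranes (1–20 µg protein) incubated 60 min at 30 °C in 50 mM Tris-HCl pH 7.4, 3 mM MgCl2, 1 mg/mL BSA, leupeptine, 0.1 mM PMSF, with 0.5–3 nM [3H]AVP and increasing analogue; nonspecific binding with 1 µM AVP.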

The target in another assay is Vasopressin V1a receptor (Homo sapiens, UniProt P37288). Briefly: Binding affinity against human vasopressin V1a receptor was determined by using plasma membranes from CHO cells stably transfected with VP/OT receptors. The class given is cell membranes. A digest of the protocol: as §1
Chain of Vasopressin V1a receptor (P37288 whole entry): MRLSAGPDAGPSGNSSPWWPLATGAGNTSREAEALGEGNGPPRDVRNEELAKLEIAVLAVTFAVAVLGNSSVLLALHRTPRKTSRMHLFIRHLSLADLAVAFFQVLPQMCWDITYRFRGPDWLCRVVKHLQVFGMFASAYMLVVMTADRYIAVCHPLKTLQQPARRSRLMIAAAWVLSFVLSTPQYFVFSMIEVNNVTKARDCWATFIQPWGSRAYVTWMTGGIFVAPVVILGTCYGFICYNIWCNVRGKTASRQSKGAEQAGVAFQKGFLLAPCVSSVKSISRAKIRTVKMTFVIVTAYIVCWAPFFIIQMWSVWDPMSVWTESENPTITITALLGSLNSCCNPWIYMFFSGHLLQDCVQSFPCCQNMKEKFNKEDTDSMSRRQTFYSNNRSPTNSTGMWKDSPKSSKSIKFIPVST

Bridge positions count the residues as written; N and C are the ends. Square brackets hold non-standard residues; d marks the D form. Peptide text beside a SMILES is read from it. Cha = N[C@@H](CC1CCCCC1)C(=O)O; Mpa = O=C(O)CCS

Chain of Vasopressin V2 receptor (P30518 whole entry): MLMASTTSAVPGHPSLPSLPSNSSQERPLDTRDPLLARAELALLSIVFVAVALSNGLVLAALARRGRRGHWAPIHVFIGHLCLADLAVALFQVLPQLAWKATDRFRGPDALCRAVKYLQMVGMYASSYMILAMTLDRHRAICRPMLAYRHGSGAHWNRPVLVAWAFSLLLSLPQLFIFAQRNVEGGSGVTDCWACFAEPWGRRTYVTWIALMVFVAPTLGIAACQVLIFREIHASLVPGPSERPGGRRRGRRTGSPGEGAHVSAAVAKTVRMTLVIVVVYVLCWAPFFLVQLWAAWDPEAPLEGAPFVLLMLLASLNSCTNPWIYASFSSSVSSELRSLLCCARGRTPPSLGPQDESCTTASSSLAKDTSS

What is called Ki is a measure of affinity in units of concentration, obtained from inhibition or displacement. High values mean a looser hold on the target, low ones a stronger hold on the target. `C[C@@H](O)[C@@H]1NC(=O)[C@H](Cc2ccccc2)NC(=O)[C@H](Cc2ccc(O)cc2)NC(=O)CCSSC[C@@H](C(=O)N2CCC[C@H]2C(=O)N[C@@H](CCCN=C(N)N)C(=O)NCC(N)=O)NC(=O)[C@H](CC(N)=O)NC1=O` (stereo in doubt): the inhibitory constant (Ki) came out at 0.0015 µM on Vasopressin V2 receptor and 0.0029 µM at Vasopressin V1a receptor.

`CC(C)[C@@H]1NC(=O)[C@H](Cc2ccccc2)NC(=O)[C@H](Cc2ccc(O)cc2)NC(=O)CCSSC[C@@H](C(=O)N2CCC[C@H]2C(=O)N[C@@H](CCCN=C(N)N)C(=O)NCC(N)=O)NC(=O)[C@H](CC(N)=O)NC1=O` ([Mpa]YFVNCPRG-NH2; disulfide 1-6): the figures for the Ki on Vasopressin V2 receptor and at Vasopressin V1a receptor were 0.0012 µM and 0.0114 µM, respectively.

For `NC(=O)CNC(=O)[C@H](CCCN=C(N)N)NC(=O)[C@@H]1CCCN1C(=O)[C@@H]1CSSCCC(=O)N[C@@H](Cc2ccc(O)cc2)C(=O)N[C@@H](Cc2ccccc2)C(=O)N[C@@H](CC(N)=O)C(=O)N[C@@H](CC(N)=O)C(=O)N1` (stereo in doubt), at Vasopressin V2 receptor, the inhibition constant Ki came out at 0.05 µM.

Consider `NC(=O)CNC(=O)[C@H](CCCN=C(N)N)NC(=O)[C@@H]1CCCN1C(=O)[C@@H]1CSSCCC(=O)N[C@@H](Cc2ccc(O)cc2)C(=O)N[C@@H](Cc2ccccc2)C(=O)N[C@@H](CCC(=O)O)C(=O)N[C@@H](CC(N)=O)C(=O)N1` (stereo in doubt), for which the Ki amounted to 1.09 µM at Vasopressin V2 receptor and 0.436 µM at Vasopressin V1a receptor.

Take `CC(C)C[C@@H]1NC(=O)[C@H](Cc2ccccc2)NC(=O)[C@H](Cc2ccc(O)cc2)NC(=O)CCSSC[C@@H](C(=O)N2CCC[C@H]2C(=O)N[C@@H](CCCN=C(N)N)C(=O)NCC(N)=O)NC(=O)[C@H](CC(N)=O)NC1=O`: the values for the inhibition constant (Ki) at Vasopressin V2 receptor and at Vasopressin V1a receptor were 0.245 µM and 0.0441 µM, respectively.

For the compound `NCCC[C@@H]1NC(=O)[C@H](Cc2ccccc2)NC(=O)[C@H](Cc2ccc(O)cc2)NC(=O)CCSSC[C@@H](C(=O)N2CCC[C@H]2C(=O)N[C@@H](CCCN=C(N)N)C(=O)NCC(N)=O)NC(=O)[C@H](CC(N)=O)NC1=O` (stereo in doubt), the Ki on Vasopressin V2 receptor came out at 1.13 µM; at Vasopressin V1a receptor, 0.088 µM.

As to `NC(=O)CNC(=O)[C@H](CCCN=C(N)N)NC(=O)[C@@H]1CCCN1C(=O)[C@@H]1CSSCCC(=O)N[C@@H](Cc2ccc(O)cc2)C(=O)N[C@@H](Cc2ccccc2)C(=O)N[C@@H](Cc2ccc(O)cc2)C(=O)N[C@@H](CC(N)=O)C(=O)N1` (stereo in doubt), the Ki was 0.621 µM on Vasopressin V2 receptor and 0.0369 µM at Vasopressin V1a receptor.

As to `NC(=O)CNC(=O)[C@H](CCCN=C(N)N)NC(=O)[C@@H]1CCCN1C(=O)[C@@H]1CSSCCC(=O)N[C@@H](Cc2ccc(O)cc2)C(=O)N[C@@H](Cc2ccccc2)C(=O)N[C@@H](CC2CCCCC2)C(=O)N[C@@H](CC(N)=O)C(=O)N1` ([Mpa]YF[Cha]NCPRG-NH2; disulfide 1-6), the Ki at Vasopressin V2 receptor stood at 0.75 µM; on Vasopressin V1a receptor it was 0.151 µM.

Regarding `CC[C@H](C)[C@@H]1NC(=O)[C@H](Cc2ccccc2)NC(=O)[C@H](Cc2ccc(O)cc2)NC(=O)CCSSC[C@@H](C(=O)N2CCC[C@H]2C(=O)N[C@@H](CCCN=C(N)N)C(=O)NCC(N)=O)NC(=O)[C@H](CC(N)=O)NC1=O`, the Ki on Vasopressin V2 receptor was found to be 0.0099 µM; on Vasopressin V1a receptor, 0.0168 µM.

As to `N=C(N)NCCC[C@@H]1NC(=O)[C@H](Cc2ccccc2)NC(=O)[C@H](Cc2ccc(O)cc2)NC(=O)CCSSC[C@@H](C(=O)N2CCC[C@H]2C(=O)N[C@@H](CCCN=C(N)N)C(=O)NCC(N)=O)NC(=O)[C@H](CC(N)=O)NC1=O` (stereo in doubt), the results for the Ki at Vasopressin V2 receptor and at Vasopressin V1a receptor were 0.131 µM and 0.0542 µM, respectively.

`NC(=O)CNC(=O)[C@H](CCCN=C(N)N)NC(=O)[C@@H]1CCCN1C(=O)[C@@H]1CSSCCC(=O)N[C@@H](Cc2ccc(O)cc2)C(=O)N[C@@H](Cc2ccccc2)C(=O)N[C@@H](Cc2ccccc2)C(=O)N[C@@H](CC(N)=O)C(=O)N1` (stereo in doubt): the Ki on Vasopressin V2 receptor came to 1.07 µM; at Vasopressin V1a receptor it was 0.08 µM.

In the case of `NC(=O)CNC(=O)[C@H](CCCN=C(N)N)NC(=O)[C@@H]1CCCN1C(=O)[C@@H]1CSSCCC(=O)N[C@@H](Cc2ccc(O)cc2)C(=O)N[C@@H](Cc2ccccc2)C(=O)NCC(=O)N[C@@H](CC(N)=O)C(=O)N1`, the inhibition constant (Ki) at Vasopressin V2 receptor stood at 0.554 µM; at Vasopressin V1a receptor, 0.276 µM.

In the case of `NC[C@@H]1NC(=O)[C@H](Cc2ccccc2)NC(=O)[C@H](Cc2ccc(O)cc2)NC(=O)CCSSC[C@@H](C(=O)N2CCC[C@H]2C(=O)N[C@@H](CCCN=C(N)N)C(=O)NCC(N)=O)NC(=O)[C@H](CC(N)=O)NC1=O` (stereo in doubt), the Ki at Vasopressin V2 receptor was 0.0368 µM; on Vasopressin V1a receptor, 0.0197 µM.

Take `NC(=O)CNC(=O)[C@H](CCCN=C(N)N)NC(=O)[C@@H]1CCCN1C(=O)[C@@H]1CSSCCC(=O)N[C@@H](Cc2ccc(O)cc2)C(=O)N[C@@H](Cc2ccccc2)C(=O)N[C@@H](CO)C(=O)N[C@@H](CC(N)=O)C(=O)N1` (stereo in doubt): the Ki amounted to 0.0247 µM on Vasopressin V2 receptor and 0.013 µM at Vasopressin V1a receptor.

`NC(=O)CNC(=O)[C@H](CCCN=C(N)N)NC(=O)[C@@H]1CCCN1C(=O)[C@@H]1CSSCCC(=O)N[C@@H](Cc2ccc(O)cc2)C(=O)N[C@@H](Cc2ccccc2)C(=O)N[C@@H](Cc2cccs2)C(=O)N[C@@H](CC(N)=O)C(=O)N1` (stereo in doubt): the inhibitory constant (Ki) is 4.42 µM at Vasopressin V2 receptor and 0.0633 µM on Vasopressin V1a receptor.

Regarding `NCCCC[C@@H]1NC(=O)[C@H](Cc2ccccc2)NC(=O)[C@H](Cc2ccc(O)cc2)NC(=O)CCSSC[C@@H](C(=O)N2CCC[C@H]2C(=O)N[C@@H](CCCN=C(N)N)C(=O)NCC(N)=O)NC(=O)[C@H](CC(N)=O)NC1=O` (stereo in doubt), the Ki on Vasopressin V2 receptor was 11.2 µM; at Vasopressin V1a receptor, 0.463 µM.

Regarding `CCCC[C@@H]1NC(=O)[C@H](Cc2ccccc2)NC(=O)[C@H](Cc2ccc(O)cc2)NC(=O)CCSSC[C@@H](C(=O)N2CCC[C@H]2C(=O)N[C@@H](CCCN=C(N)N)C(=O)NCC(N)=O)NC(=O)[C@H](CC(N)=O)NC1=O` (stereo in doubt), the Ki on Vasopressin V2 receptor is 0.117 µM; on Vasopressin V1a receptor it was 0.0281 µM.

Take `CCC[C@@H]1NC(=O)[C@H](Cc2ccccc2)NC(=O)[C@H](Cc2ccc(O)cc2)NC(=O)CCSSC[C@@H](C(=O)N2CCC[C@H]2C(=O)N[C@@H](CCCN=C(N)N)C(=O)NCC(N)=O)NC(=O)[C@H](CC(N)=O)NC1=O` (stereo in doubt): the Ki on Vasopressin V2 receptor amounted to 0.0241 µM; on Vasopressin V1a receptor, 0.0225 µM.

For `NCC[C@@H]1NC(=O)[C@H](Cc2ccccc2)NC(=O)[C@H](Cc2ccc(O)cc2)NC(=O)CCSSC[C@@H](C(=O)N2CCC[C@H]2C(=O)N[C@@H](CCCN=C(N)N)C(=O)NCC(N)=O)NC(=O)[C@H](CC(N)=O)NC1=O` (stereo in doubt), the values for the inhibition constant Ki on Vasopressin V2 receptor and at Vasopressin V1a receptor were 0.568 µM and 0.0363 µM, respectively.

With `NC(=O)CNC(=O)[C@H](CCCN=C(N)N)NC(=O)[C@@H]1CCCN1C(=O)[C@@H]1CSSCCC(=O)N[C@@H](Cc2ccc(O)cc2)C(=O)N[C@@H](Cc2ccccc2)C(=O)N[C@@H](Cc2c[nH]c3ccccc23)C(=O)N[C@@H](CC(N)=O)C(=O)N1` (stereo in doubt), the Ki turned out to be 0.08 µM at Vasopressin V2 receptor and 0.075 µM at Vasopressin V1a receptor.

Consider `CC[C@@H]1NC(=O)[C@H](Cc2ccccc2)NC(=O)[C@H](Cc2ccc(O)cc2)NC(=O)CCSSC[C@@H](C(=O)N2CCC[C@H]2C(=O)N[C@@H](CCCN=C(N)N)C(=O)NCC(N)=O)NC(=O)[C@H](CC(N)=O)NC1=O` (stereo in doubt), for which the Ki turned out to be 0.0021 µM at Vasopressin V2 receptor and 0.0197 µM at Vasopressin V1a receptor.

With `C[C@@H]1NC(=O)[C@H](Cc2ccccc2)NC(=O)[C@H](Cc2ccc(O)cc2)NC(=O)CCSSC[C@@H](C(=O)N2CCC[C@H]2C(=O)N[C@@H](CCCN=C(N)N)C(=O)NCC(N)=O)NC(=O)[C@H](CC(N)=O)NC1=O`, the results for the inhibitory constant (Ki) at Vasopressin V2 receptor and at Vasopressin V1a receptor were 0.0137 µM and 0.0218 µM, respectively.

Regarding `NC(=O)CNC(=O)[C@H](CCCN=C(N)N)NC(=O)[C@@H]1CCCN1C(=O)[C@@H]1CSSCCC(=O)N[C@@H](Cc2ccc(O)cc2)C(=O)N[C@@H](Cc2ccccc2)C(=O)N[C@@H](CCCCN=C(N)N)C(=O)N[C@@H](CC(N)=O)C(=O)N1` (stereo in doubt), the results for the inhibition constant (Ki) at Vasopressin V2 receptor and on Vasopressin V1a receptor were 1.39 µM and 0.0482 µM, respectively.

The values above are taken from ChEMBL document CHEMBL1149164, “Design of potent and selective agonists for the human vasopressin V1b receptor based on modifications of [deamino-cys1]arginine vasopressin at position 4” (J Med Chem, 2004).
